Source: ChEMBL document CHEMBL1687901 (J Med Chem, 2011)
≈ marks a conversion by molar mass, not a printed value.

Legend:
Format in all cases: functional
Staphylococcus aureus [1] = assay: Antibacterial activity against wild type Staphylococcus aureus Smith ATCC 13709 by CLSI M07-A8 method
Staphylococcus aureus [2] = assay: Antibacterial activity against tetracycline-resistant Staphylococcus aureus isolate 161 harboring tet(M) gene by CLSI M07-A8 method
How it was run: (§1)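 MICs were determined by CLSI broth microdilution in freshly prepared cation-adjusted Mueller Hinton broth, kept at 4 °C before use. Defibrinated horse blood was added as appropriate. Runs met QC ranges for comparator antibiotics with ATCC quality control strains.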

Staphylococcus aureus [3] = assay: Antibacterial activity against tetracycline-resistant Staphylococcus aureus isolate 158 harboring tet(K) gene by CLSI M07-A8 method; how it was run: as §1
Streptococcus pneumoniae [4] = assay: Antibacterial activity against Streptococcus pneumoniae ATCC 49619 by CLSI M07-A8 method
Streptococcus pneumoniae [5] = assay: Antibacterial activity against tetracycline-resistant Streptococcus pneumoniae isolate 160 harboring tet(M) gene by CLSI M07-A8 method; how it was run: as §1
Escherichia coli [6] = assay: Antibacterial activity against Escherichia coli ATCC 25922 by CLSI M07-A8 method
Escherichia coli [7] = assay: Antibacterial activity against tetracycline-resistant Escherichia coli isolate 155 harboring tet(A) gene by CLSI M07-A8 method
How it was run: as §1, with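 “appropriate. The highest concentration tested was 32 μg/mL.” for “appropriate.”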

Klebsiella pneumoniae = assay: Antibacterial activity against Klebsiella pneumoniae ATCC 13883 by CLSI M07-A8 method

Compound	MIC (Staphylococcus aureus [1])	MIC (Staphylococcus aureus [2])	MIC (Staphylococcus aureus [3])	MIC (Streptococcus pneumoniae [4])	MIC (Streptococcus pneumoniae [5])	MIC (Escherichia coli [6])	MIC (Escherichia coli [7])	MIC (Klebsiella pneumoniae)
CN(C)[C@@H]1C(O)=C(C(N)=O)C(=O)[C@@]2(O)C(O)=C3C(=O)c4c(O)cnc(Cl)c4C[C@H]3C[C@@H]12.Cl	1 µg/mL	32 µg/mL	32 µg/mL	1 µg/mL	32 µg/mL	2 µg/mL	> 32 µg/mL	4 µg/mL
CN(C)[C@@H]1C(O)=C(C(N)=O)C(=O)[C@@]2(O)C(O)=C3C(=O)c4c(O)cnc(F)c4C[C@H]3C[C@@H]12.Cl	0.063 µg/mL	8 µg/mL	8 µg/mL	0.016 µg/mL	8 µg/mL	0.25 µg/mL	> 32 µg/mL	0.5 µg/mL
CN(C)CCNc1nc(Cl)c2c(c1O)C(=O)C1=C(O)[C@]3(O)C(=O)C(C(N)=O)=C(O)[C@@H](N(C)C)[C@@H]3C[C@@H]1C2.Cl	2 µg/mL	4 µg/mL	1 µg/mL	0.5 µg/mL	2 µg/mL	4 µg/mL	32 µg/mL	8 µg/mL
CN(C)[C@@H]1C(O)=C(C(N)=O)C(=O)[C@@]2(O)C(O)=C3C(=O)c4c(O)c(NCC(C)(C)CN5CCCC5)nc(Cl)c4C[C@H]3C[C@@H]12.Cl	0.5 µg/mL	2 µg/mL	0.125 µg/mL	0.031 µg/mL	0.25 µg/mL	2 µg/mL	8 µg/mL	4 µg/mL
CN(C)CC(C)(C)CNc1nc(F)c2c(c1O)C(=O)C1=C(O)[C@]3(O)C(=O)C(C(N)=O)=C(O)[C@@H](N(C)C)[C@@H]3C[C@@H]1C2.Cl	1 µg/mL	2 µg/mL	0.5 µg/mL	0.5 µg/mL	1 µg/mL	1 µg/mL	8 µg/mL	2 µg/mL
CCCc1nc(Cl)c2c(c1O)C(=O)C1=C(O)[C@]3(O)C(=O)C(C(N)=O)=C(O)[C@@H](N(C)C)[C@@H]3C[C@@H]1C2.Cl	1 µg/mL	4 µg/mL	4 µg/mL	1 µg/mL	4 µg/mL	> 32 µg/mL	> 32 µg/mL	32 µg/mL
Cc1nc(Cl)c2c(c1O)C(=O)C1=C(O)[C@]3(O)C(=O)C(C(N)=O)=C(O)[C@@H](N(C)C)[C@@H]3C[C@@H]1C2.Cl	2 µg/mL	8 µg/mL	16 µg/mL	0.5 µg/mL	8 µg/mL	8 µg/mL	> 32 µg/mL	8 µg/mL
CNc1nc(Cl)c2c(c1O)C(=O)C1=C(O)[C@]3(O)C(=O)C(C(N)=O)=C(O)[C@@H](N(C)C)[C@@H]3C[C@@H]1C2.Cl.Cl.Cl	0.016 µg/mL	1 µg/mL	2 µg/mL	0.016 µg/mL	4 µg/mL	0.125 µg/mL	32 µg/mL	0.5 µg/mL
CC(C)Nc1nc(Cl)c2c(c1O)C(=O)C1=C(O)[C@]3(O)C(=O)C(C(N)=O)=C(O)[C@@H](N(C)C)[C@@H]3C[C@@H]1C2.Cl.Cl.Cl	1 µg/mL	4 µg/mL	2 µg/mL	2 µg/mL	16 µg/mL	32 µg/mL	> 32 µg/mL	32 µg/mL
CC(C)CCNc1nc(Cl)c2c(c1O)C(=O)C1=C(O)[C@]3(O)C(=O)C(C(N)=O)=C(O)[C@@H](N(C)C)[C@@H]3C[C@@H]1C2.Cl.Cl.Cl	0.25 µg/mL	2 µg/mL	0.25 µg/mL	8 µg/mL	32 µg/mL	> 32 µg/mL	> 32 µg/mL	> 32 µg/mL
COCCNc1nc(Cl)c2c(c1O)C(=O)C1=C(O)[C@]3(O)C(=O)C(C(N)=O)=C(O)[C@@H](N(C)C)[C@@H]3C[C@@H]1C2.Cl.Cl.Cl	0.031 µg/mL	4 µg/mL	1 µg/mL	0.063 µg/mL	4 µg/mL	1 µg/mL	32 µg/mL	4 µg/mL
Cc1ncc2c(c1O)C(=O)C1=C(O)[C@]3(O)C(=O)C(C(N)=O)=C(O)[C@@H](N(C)C)[C@@H]3C[C@@H]1C2.Cl.Cl	4 µg/mL	32 µg/mL	32 µg/mL	1 µg/mL	16 µg/mL	8 µg/mL	> 32 µg/mL	8 µg/mL
CCCc1nc(N(C)C)c2c(c1O)C(=O)C1=C(O)[C@]3(O)C(=O)C(C(N)=O)=C(O)[C@@H](N(C)C)[C@@H]3C[C@@H]1C2.Cl.Cl	1 µg/mL	2 µg/mL	1 µg/mL	1 µg/mL	2 µg/mL	16 µg/mL	> 32 µg/mL	16 µg/mL
CN(C)[C@@H]1C(O)=C(C(N)=O)C(=O)[C@@]2(O)C(O)=C3C(=O)c4c(O)cncc4C[C@H]3C[C@@H]12.Cl.Cl	1 µg/mL	32 µg/mL	16 µg/mL	0.25 µg/mL	32 µg/mL	0.5 µg/mL	> 32 µg/mL	1 µg/mL
COc1ncc(O)c2c1C[C@H]1C[C@H]3[C@H](N(C)C)C(O)=C(C(N)=O)C(=O)[C@@]3(O)C(O)=C1C2=O.Cl.Cl	0.125 µg/mL	8 µg/mL	4 µg/mL	0.063 µg/mL	16 µg/mL	0.25 µg/mL	> 32 µg/mL	1 µg/mL
CC(C)OCCNc1nc(Cl)c2c(c1O)C(=O)C1=C(O)[C@]3(O)C(=O)C(C(N)=O)=C(O)[C@@H](N(C)C)[C@@H]3C[C@@H]1C2.Cl.Cl.Cl	0.5 µg/mL	2 µg/mL	0.25 µg/mL	0.031 µg/mL	4 µg/mL	8 µg/mL	> 32 µg/mL	16 µg/mL
CN(C)[C@@H]1C(O)=C(C(N)=O)C(=O)[C@@]2(O)C(O)=C3C(=O)c4c(O)cnc(-c5ccccc5)c4C[C@H]3C[C@@H]12.Cl.Cl	0.063 µg/mL	32 µg/mL	1 µg/mL	0.031 µg/mL	4 µg/mL	0.5 µg/mL	> 32 µg/mL	2 µg/mL
CCNc1nc(Cl)c2c(c1O)C(=O)C1=C(O)[C@]3(O)C(=O)C(C(N)=O)=C(O)[C@@H](N(C)C)[C@@H]3C[C@@H]1C2.Cl.Cl.Cl	0.031 µg/mL	1 µg/mL	0.5 µg/mL	0.031 µg/mL	4 µg/mL	0.5 µg/mL	16 µg/mL	2 µg/mL
CC(C)CNc1nc(Cl)c2c(c1O)C(=O)C1=C(O)[C@]3(O)C(=O)C(C(N)=O)=C(O)[C@@H](N(C)C)[C@@H]3C[C@@H]1C2.Cl.Cl.Cl	0.5 µg/mL	1 µg/mL	0.5 µg/mL	1 µg/mL	8 µg/mL	16 µg/mL	> 32 µg/mL	> 32 µg/mL
Cc1ncc(O)c2c1C[C@H]1C[C@H]3[C@H](N(C)C)C(O)=C(C(N)=O)C(=O)[C@@]3(O)C(O)=C1C2=O.Cl.Cl	1 µg/mL	32 µg/mL	0.5 µg/mL	0.25 µg/mL	> 32 µg/mL	1 µg/mL	> 32 µg/mL	1 µg/mL
CN(C)c1ccc(O)c2c1C[C@H]1C[C@H]3[C@H](N(C)C)C(O)=C(C(N)=O)C(=O)[C@@]3(O)C(O)=C1C2=O [MINOCYCLINE]	0.125 µg/mL (≈ 0.273 µM)	16 µg/mL (≈ 35 µM)	0.25 µg/mL (≈ 0.546 µM)	< 0.016 µg/mL	8 µg/mL (≈ 17.5 µM)	0.5 µg/mL (≈ 1.09 µM)	8 µg/mL (≈ 17.5 µM)	–
